# PMC5351328 (Clinical and Translational Science, 2016)
# Where two headings read alike, the source gives them in different places.
# Assays:
# [1] = type: in vivo, human; settings: for CL/F / AUC / AUC(0-inf) / Cmax / concentration at 14 day / Tmax / Vd/F / half-life: geometric mean (SD); for AUC / AUC(0-inf) / Cmax / concentration at 14 day / Tmax / Vd/F / half-life: human, plasma, oral; for AUC: AUC0–τ; for AUC(0-inf): AUC0–∞; for concentration at 14 day: Cmin; for Vd/F: Vz/F; for time to steady-state conditions: predose samples
# Summary of the method: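 Plasma sampled on Days 1 and 14 predose and 0.5–24 h postdose, plus predose on Days 3, 5, 7, 10, 13, 16. Blood kept on ice, spun 2,000g 15 min at 5°C within 45 min, and plasma stored at –70°C. Extraction was by protein precipitation with internal standard. Parameters came from noncompartmental analysis. ANOVA on ln-transformed Cmax, Cmin and AUC0–τ gave geometric mean ratios with 90% CIs versus matched controls.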
# Safety and tolerability = type: in vivo, human; settings: for tolerability: 150 mg once daily for 14 days, regardless of HI
# Summary of the method: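 Adverse events were monitored continuously and graded with the Division of AIDS toxicity scale. Hematology, clinical chemistry, urinalysis and 12-lead ECG were done at screening, baseline (Day –1), Day 14 and Day 28, with hematology and chemistry also at Day 7. Physical exams ran through follow-up (Day 28, or Day 35 for hepatic impairment). Data were summarised descriptively without formal statistical testing.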
# CCR2 = CCR2 (Homo sapiens, UniProt P41597); assay: CCR2 antagonist activity: plasma CCR2 ligand; type: in vivo; settings: across all groups, P < 0.05
# Summary of the method: (§1)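 Adults with mild or moderate hepatic impairment and matched controls with normal hepatic function were given an oral 150 mg tablet of the test compound over 14 days. Plasma was sampled on Day 1 (predose), Day 7 and Day 14. CCL2, CCL3 and CCL4 were measured by Luminex multiplex and CCL5 by ELISA. Medians, IQR and change from baseline were reported, with Wilcoxon tests.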
# CCR5 = CCR5 (Homo sapiens, UniProt P51681); assay: CCR5 antagonist activity: plasma CCR5 ligand; type: in vivo; settings: for CCL4 median fold-change: P < 0.05
# Summary of the method: as §1
# [2] = system: proinflammatory cytokines (IL-6, TNF-α, IL-1β, TGF-β); assay: Plasma proinflammatory cytokines during treatment; type: in vivo, human
# Summary of the method: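 Plasma was taken at Day 1 predose and on treatment Days 7 and 14. IL-6, TNF-α, IL-1β and TGF-β were quantified by Luminex multiplex bead assay, with a magnetic cytokine panel for IL-1β and IL-6. Values were summarised by study day as medians and interquartile ranges, with change from baseline. Comparisons used Wilcoxon tests.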
# [3] = cited from earlier work
# CYP3A4 [4] = settings: cited from earlier work
# CYP2C8 = settings: cited from earlier work
# P-glycoprotein = settings: cited from earlier work
# CYP3A4 [5] = settings: cited from earlier work; remark: listed apart in the source
# [6] = cited from earlier work; remark: listed apart in the source
# [7] = Day 14, mild hepatic impairment
# [8] = Day 14, moderate hepatic impairment
# [9] = 150 mg, Day 14, 150 mg once daily, matched controls (mild)
# [10] = 150 mg, Day 14, 150 mg once daily, matched controls (moderate)
# [11] = 150 mg, Day 14, 150 mg once daily, mild hepatic impairment
# [12] = 150 mg, Day 14, 150 mg once daily, moderate hepatic impairment
# [13] = matched controls (mild) (N = 7)
# [14] = matched controls (moderate) (N = 8)
# [15] = mild hepatic impairment (N = 8)
# [16] = moderate hepatic impairment (N = 8)
# Sequence of CCR5 (P51681 whole entry): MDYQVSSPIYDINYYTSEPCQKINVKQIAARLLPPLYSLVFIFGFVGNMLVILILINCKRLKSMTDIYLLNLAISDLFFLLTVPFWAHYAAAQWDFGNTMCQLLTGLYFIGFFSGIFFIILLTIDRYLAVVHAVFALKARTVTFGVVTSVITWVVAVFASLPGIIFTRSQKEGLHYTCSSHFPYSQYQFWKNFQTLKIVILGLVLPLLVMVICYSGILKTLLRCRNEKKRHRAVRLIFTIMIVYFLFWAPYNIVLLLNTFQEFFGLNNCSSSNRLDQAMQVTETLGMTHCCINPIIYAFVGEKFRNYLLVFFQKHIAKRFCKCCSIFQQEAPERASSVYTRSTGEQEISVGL
# Sequence of CCR2 (P41597 whole entry): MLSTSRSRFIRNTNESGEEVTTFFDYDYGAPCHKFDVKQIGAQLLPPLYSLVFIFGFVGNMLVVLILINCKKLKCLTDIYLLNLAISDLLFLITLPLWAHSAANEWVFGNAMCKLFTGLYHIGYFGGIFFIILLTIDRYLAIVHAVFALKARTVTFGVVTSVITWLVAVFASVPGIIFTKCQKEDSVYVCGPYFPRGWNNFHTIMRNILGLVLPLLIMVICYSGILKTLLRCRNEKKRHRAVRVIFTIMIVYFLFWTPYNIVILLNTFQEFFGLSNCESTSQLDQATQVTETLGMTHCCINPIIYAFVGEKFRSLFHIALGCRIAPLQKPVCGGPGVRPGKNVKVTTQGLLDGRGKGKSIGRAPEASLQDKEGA
compound,measurement,setting,value
CCCCOCCOc1ccc(-c2ccc3c(c2)/C=C(/C(=O)Nc2ccc([S@@+]([O-])Cc4cncn4CCC)cc2)CCCN3CC(C)C)cc1 [cenicriviroc],CL/F,"[1]; Day 1, 150 mg, matched controls (mild)",22.1 L/h
same,CL/F,"[1]; Day 1, 150 mg, matched controls (moderate)",31.7 L/h
same,CL/F,"[1]; Day 1, 150 mg, mild hepatic impairment",27.1 L/h
same,CL/F,"[1]; Day 1, 150 mg, moderate hepatic impairment",25.8 L/h
same,CL/F,"[1]; Day 14, 150 mg once daily, matched controls (mild)",14.4 (1.5) L/h
same,CL/F,"[1]; Day 14, 150 mg once daily, matched controls (moderate)",25.3 (2.0) L/h
same,CL/F,"[1]; Day 14, 150 mg once daily, mild hepatic impairment",23.2 (1.9) L/h
same,CL/F,"[1]; Day 14, 150 mg once daily, moderate hepatic impairment",16.3 (1.3) L/h
same,AUC0–τ lower than matched controls,[1]; [7],38%
same,Cmax lower than matched controls,[1]; [7],40%
same,Cmin lower than matched controls,[1]; [7],~27%
same,AUC0–τ higher than matched controls,[1]; [8],55%
same,Cmax higher than matched controls,[1]; [8],29%
same,Cmin higher than matched controls,[1]; [8],~97%
same,AUC,[1]; [9],10400 ng·h/mL
same,AUC,[1]; [10],5940 ng·h/mL
same,AUC,[1]; [11],6470 ng·h/mL
same,AUC,[1]; [12],9180 ng·h/mL
same,AUC(0-inf),[1]; [9],18900 ng·h/mL
same,AUC(0-inf),[1]; [10],11000 ng·h/mL
same,AUC(0-inf),[1]; [11],14600 ng·h/mL
same,AUC(0-inf),[1]; [12],26100 ng·h/mL
same,Cmax,[1]; [9],759 ng/mL
same,Cmax,[1]; [10],469 ng/mL
same,Cmax,[1]; [11],452 ng/mL
same,Cmax,[1]; [12],607 ng/mL
same,concentration at 14 day,[1]; [9],248 ng/mL
same,concentration at 14 day,[1]; [10],140 ng/mL
same,concentration at 14 day,[1]; [11],180 ng/mL
same,concentration at 14 day,[1]; [12],275 ng/mL
same,Tmax,[1]; [9],5.66 h
same,Tmax,[1]; [10],4.49 h
same,Tmax,[1]; [11],5.34 h
same,Tmax,[1]; [12],4.83 h
same,Vd/F,"[1]; 150 mg, Day 1, 150 mg, matched controls (mild)",262 L
same,Vd/F,"[1]; 150 mg, Day 1, 150 mg, matched controls (moderate)",370 L
same,Vd/F,"[1]; 150 mg, Day 1, 150 mg, mild hepatic impairment",329 L
same,Vd/F,"[1]; 150 mg, Day 1, 150 mg, moderate hepatic impairment",386 L
same,Vd/F,[1]; [9],455 L
same,Vd/F,[1]; [10],816 L
same,Vd/F,[1]; [11],995 L
same,Vd/F,[1]; [12],886 L
same,half-life,"[1]; 150 mg, t1/2, Day 1, 150 mg, moderate hepatic impairment",10.4 h
same,half-life,"[1]; 150 mg, t1/2, Day 14, 150 mg once daily, matched controls (mild)",22 h
same,half-life,"[1]; 150 mg, t1/2, Day 14, 150 mg once daily, matched controls (moderate)",22.4 h
same,half-life,"[1]; 150 mg, t1/2, Day 14, 150 mg once daily, mild hepatic impairment",29.7 h
same,half-life,"[1]; 150 mg, t1/2, Day 14, 150 mg once daily, moderate hepatic impairment",37.6 h
same,time to steady-state conditions,[1]; matched controls,7 to 10 days
same,time to steady-state conditions,[1]; participants with mild or moderate HI,10 to 13 days
same,tolerability,Safety and tolerability,generally well tolerated
same,tolerability,Safety and tolerability; listed as Cenicriviroc,well tolerated
same,AST (treatment-emergent Grade 1 elevation),"Safety and tolerability; Day 7, one matched control (moderate), resolved upon continued dosing",1.3 x ULN
same,AST,"Safety and tolerability; Day 28, another participant with moderate HI, screening 5.9 x ULN",10.2 x ULN
same,Participants with any treatment-related AEs,Safety and tolerability; [13],3 (42.9) N (%)
same,Treatment-related AE: Dry mouth,Safety and tolerability; [13],2 (28.6) N (%)
same,Treatment-related AE: Epigastric discomfort,Safety and tolerability; [13],0 (0) N (%)
same,Treatment-related AE: Flatulence,Safety and tolerability; [13],0 (0) N (%)
same,Treatment-related AE: Headache,Safety and tolerability; [13],1 (14.3) N (%)
same,Treatment-related AEs Grade 1,Safety and tolerability; [13],3 (42.9) N (%)
same,Treatment-related AEs Grade 2,Safety and tolerability; [13],0 (0) N (%)
same,Treatment-related AEs Grade 3,Safety and tolerability; [13],0 (0) N (%)
same,Treatment-related AEs Grade 4,Safety and tolerability; [13],0 (0) N (%)
same,Participants with any treatment-related AEs,Safety and tolerability; [14],4 (50.0) N (%)
same,Treatment-related AE: Dry mouth,Safety and tolerability; [14],0 (0) N (%)
same,Treatment-related AE: Epigastric discomfort,Safety and tolerability; [14],0 (0) N (%)
same,Treatment-related AE: Flatulence,Safety and tolerability; [14],1 (12.5) N (%)
same,Treatment-related AE: Headache,Safety and tolerability; [14],1 (12.5) N (%)
same,Treatment-related AEs Grade 1,Safety and tolerability; [14],4 (50.0) N (%)
same,Treatment-related AEs Grade 2,Safety and tolerability; [14],0 (0) N (%)
same,Treatment-related AEs Grade 3,Safety and tolerability; [14],0 (0) N (%)
same,Treatment-related AEs Grade 4,Safety and tolerability; [14],0 (0) N (%)
same,Participants with any treatment-related AEs,Safety and tolerability; [15],6 (75.0) N (%)
same,Treatment-related AE: Dry mouth,Safety and tolerability; [15],0 (0) N (%)
same,Treatment-related AE: Epigastric discomfort,Safety and tolerability; [15],1 (12.5) N (%)
same,Treatment-related AE: Flatulence,Safety and tolerability; [15],1 (12.5) N (%)
same,Treatment-related AEs Grade 1,Safety and tolerability; [15],6 (75.0) N (%)
same,Treatment-related AEs Grade 2,Safety and tolerability; [15],0 (0) N (%)
same,Treatment-related AEs Grade 3,Safety and tolerability; [15],0 (0) N (%)
same,Treatment-related AEs Grade 4,Safety and tolerability; [15],0 (0) N (%)
same,Participants with any treatment-related AEs,Safety and tolerability; [16],4 (50.0) N (%)
same,Treatment-related AE: Dry mouth,Safety and tolerability; [16],0 (0) N (%)
same,Treatment-related AE: Epigastric discomfort,Safety and tolerability; [16],1 (12.5) N (%)
same,Treatment-related AE: Flatulence,Safety and tolerability; [16],0 (0) N (%)
same,Treatment-related AE: Headache,Safety and tolerability; [16],1 (12.5) N (%)
same,Treatment-related AEs Grade 1,Safety and tolerability; [16],4 (50.0) N (%)
same,Treatment-related AEs Grade 2,Safety and tolerability; [16],0 (0) N (%)
same,Treatment-related AEs Grade 3,Safety and tolerability; [16],1 (12.5) N (%)
same,Treatment-related AEs Grade 4,Safety and tolerability; [16],0 (0) N (%)
same,CCL2 median fold-change,CCR2; Day 7 vs Day 1 (predose),4.4–5.5
same,CCL2 median fold-change,CCR2; Day 14 vs Day 1 (predose),4.8–6.0
same,CCL4 median fold-change,CCR5; after 7 days of treatment vs Day 1 (predose),1.8–2.3
same,CCL4 median fold-change,CCR5; after 14 days of treatment vs Day 1 (predose),1.6–2.5
same,CCL3 levels change during treatment,CCR5; any group,did not change significantly
same,CCL5 change during treatment,"CCR5; matched controls (moderate) only, Day 14 vs Day 1, P = 0.008",increased significantly
same,IL-1β levels change during treatment,[2]; any group,did not change significantly
same,IL-6 levels change during treatment,[2]; any group,did not change significantly
same,TNF-α levels change during treatment,[2]; any group,did not change significantly
same,TGF-β levels change during treatment,"[2]; moderate HI group, Day 1 vs Day 14, P < 0.01",increased
same,bound to plasma proteins,[3],> 98%
same,substrate of CYP3A4,CYP3A4 [4],substrate
same,substrate of CYP2C8,CYP2C8,substrate
same,substrate of P-glycoprotein,P-glycoprotein,substrate
same,inhibition of CYP3A4,CYP3A4 [5],weak inhibitor
same,"APRI, FIB-4 and enhanced liver fibrosis score",[6]; HIV-infected participants,decreases
same,sCD14 levels,[6]; HIV-positive participants (Study 202),decreased
